Experimental data reported in ChEMBL document CHEMBL3525963, “Tissue distribution and elimination of [14C]apixaban in rats” (Drug Metab Dispos, 2011).

Assays:
Assay type in all cases: ADME, organism-based
Design in all cases: dose 5 mg/kg, dosed compound name [14C]-apixaban, route oral
Details in all cases: in vivo
Heart [1] = assay: Biodistribution in female Sprague-Dawley rat heart at 5 mg/kg, po administered as single dose measured after 72 hrs
Procedure, shortened: (§1)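 Quantitative whole-body autoradiography was run after a single 5 mg/kg (100 μCi/kg) oral gavage to fasted female or pregnant SD rats, one rat per time point. Carcasses were frozen in hexane/dry ice, and 40 µm sagittal sections were dried at −20°C for at least 48 h. Sections were exposed to a phosphor plate alongside [14C]glucose standards (0.001–6.5 µCi/g). Results are µg eq/g, with LLOQ 0.037 µg eq/g.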

Blood [2] = assay: Biodistribution in male Sprague-Dawley rat blood at 5 mg/kg, po administered as single dose measured after 8 hrs
Procedure, shortened: (§2)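 [¹⁴C]Apixaban given by oral gavage at 5 mg/kg (100 μCi/kg) in 0.5% Tween 80 in Labrafil (1.0 mg/mL dosing solution) to rats fasted overnight through 4 h post-dose. One rat per time point; carcass frozen in hexane/dry ice. Quantitative whole-body autoradiography used 40 µm sagittal sections and a phosphor imaging plate calibrated with [¹⁴C]glucose standards (0.001–6.5 μCi/g). Read-out in µg eq apixaban/g; LLOQ 0.037 μg eq/g.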

Plasma = assay: AUC (0 to t) in lactating Sprague-Dawley rat plasma at 5 mg/kg, po administered as single dose
Procedure, shortened: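 Fasted lactating SD rats received 5 mg/kg [14C]apixaban orally (formulation 5.0 mg/mL, 20 μCi/mL). Oxytocin was injected subcutaneously 15 min before collection, and 1 mL milk was taken under anesthesia by milking machine. Sampling was predose and at 0.5–24 h, 3 rats per time point. Plasma was obtained at 1300g for 10 min. Duplicate 50–100 µL aliquots were counted by LSC for 10 min. AUC was calculated in WinNonlin.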

Thymus [3] = assay: Biodistribution in pregnant Sprague-Dawley rat thymus at 5 mg/kg, po administered as single dose measured after 48 hrs
Procedure, shortened: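 Pregnant SD rats (270-319 g) were fasted overnight and given one oral gavage of 5 mg/kg (100 μCi/kg) in 0.5% Tween 80 in Labrafil. One rat was euthanized per time point (0.5, 1, 4, 8, 24, 48 h) and the carcass frozen. 40 µm sagittal sections were phosphor-imaged against [14C]glucose standards and results reported as µg eq/g; LLOQ 0.037 µg eq/g.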

Rattus norvegicus [4] = assay: Biodistribution in male Sprague-Dawley rat bone marrow at 5 mg/kg, po administered as single dose measured after 24 hrs
Procedure, shortened: (§3)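 Fasted male SD rats (225-252 g) each received one oral gavage dose of [14C]apixaban, 5 mg/kg (100 μCi/kg), in 0.5% Tween 80/Labrafil vehicle. One rat was killed per time point, from 0.5 to 168 h. Frozen carcasses were cut into 40 µm sagittal whole-body sections and read by QWBA phosphor imaging against [14C]glucose calibrants. Results are in µg apixaban eq/g; BLQ <0.037 µg eq/g.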

Rattus norvegicus [5] = assay: Biodistribution in pregnant Sprague-Dawley rat kidney cortex at 5 mg/kg, po administered as single dose measured after 8 hrs
Spleen = assay: Biodistribution in male Sprague-Dawley rat spleen at 5 mg/kg, po administered as single dose measured after 4 hrs
Procedure, shortened: (§4)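 [14C]apixaban (1.0 mg/mL, 20 μCi/mL) in 0.5% Tween 80 in Labrafil, given by oral gavage at 100 μCi/kg to male rats (225-252 g) fasted overnight through 4 h post-dose. One rat per time point. Carcasses frozen in hexane/dry ice and cut into 40 µm sagittal sections. QWBA read on phosphor plates against [14C]glucose standards, reported as µg eq/g. LLOQ 0.037 µg eq/g.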

Blood [6] = assay: Cmax in female Sprague-Dawley rat blood at 5 mg/kg, po administered as single dose
Procedure, shortened: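 Fasted male, female or pregnant SD rats received a single oral gavage of 5 mg/kg (100 μCi/kg) in 0.5% Tween 80/Labrafil. One rat was killed per time point, up to 168 h (48 h for pregnant). Blood was collected into K3EDTA. Blood radioactivity came from autoradiogram or LSC data, and Cmax was taken from the concentration-time profile.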

Harderian gland [7] = assay: Biodistribution in pregnant Sprague-Dawley rat harderian gland at 5 mg/kg, po administered as single dose measured after 1 hr
Brain [8] = assay: Biodistribution in pregnant Sprague-Dawley rat brain at 5 mg/kg, po administered as single dose measured after 24 hrs
Procedure, shortened: (§5)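 Fasted pregnant SD rats (n=6, 270-319 g) each received one oral gavage dose of [14C]apixaban, 5 mg/kg (100 μCi/kg), in 0.5% Tween 80/Labrafil. One rat was killed at each of 0.5, 1, 4, 8, 24 and 48 h. Carcasses were frozen in hexane/dry ice, cut into 40 µm sagittal sections, exposed to phosphor plates and quantified against [14C]glucose standards as µg eq/g. LLOQ was 0.037 µg eq/g.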

Heart [9] = assay: Biodistribution in pregnant Sprague-Dawley rat heart at 5 mg/kg, po administered as single dose measured after 48 hrs; procedure, shortened: as §5
Adrenal gland = assay: Biodistribution in male Sprague-Dawley rat adrenal gland at 5 mg/kg, po administered as single dose measured after 72 hrs; procedure, shortened: as §3
Muscle tissue = assay: Biodistribution in male Sprague-Dawley rat muscle at 5 mg/kg, po administered as single dose measured after 1 hr; procedure, shortened: as §4
Brain [10] = assay: Biodistribution in pregnant Sprague-Dawley rat brain at 5 mg/kg, po administered as single dose measured after 1 hr
Rattus norvegicus [11] = assay: Biodistribution in female Sprague-Dawley rat kidney cortex at 5 mg/kg, po administered as single dose measured after 72 hrs; procedure, shortened: as §1
Rattus norvegicus [12] = assay: Biodistribution in male Sprague-Dawley rat kidney cortex at 5 mg/kg, po administered as single dose measured after 8 hrs
Thymus [13] = assay: Biodistribution in male Sprague-Dawley rat thymus at 5 mg/kg, po administered as single dose measured after 72 hrs; procedure, shortened: as §3
Harderian gland [14] = assay: Biodistribution in pregnant Sprague-Dawley rat harderian gland at 5 mg/kg, po administered as single dose measured after 0.5 hrs
Blood [15] = assay: Biodistribution in female Sprague-Dawley rat blood at 5 mg/kg, po administered as single dose measured after 72 hrs; procedure, shortened: as §1
Thymus [16] = assay: Biodistribution in female Sprague-Dawley rat thymus at 5 mg/kg, po administered as single dose measured after 4 hrs; procedure, shortened: as §2
Harderian gland [17] = assay: Biodistribution in female Sprague-Dawley rat harderian gland at 5 mg/kg, po administered as single dose measured after 8 hrs; procedure, shortened: as §2
Rattus norvegicus [18] = assay: Biodistribution in pregnant Sprague-Dawley rat salivary gland at 5 mg/kg, po administered as single dose measured after 1 hr
Brain [19] = assay: Biodistribution in pregnant Sprague-Dawley rat brain at 5 mg/kg, po administered as single dose measured after 4 hrs
Liver = assay: Biodistribution in female Sprague-Dawley rat liver at 5 mg/kg, po administered as single dose measured after 0.5 hrs; procedure, shortened: as §1

With `COc1ccc(-n2nc(C(N)=O)c3c2C(=O)N(c2ccc(N4CCCC[14C]4=O)cc2)CC3)cc1` the Radiolabel recovery (Heart [1]) was “Not detected assumed BLQ”, the Radiolabel recovery (Blood [2]) was 0.08 ugequiv/g and the AUCt (Plasma) was 3420 ngequiv.hr/g. The Radiolabel recovery (Thymus [3]) was “Not detected assumed BLQ”, the Radiolabel recovery (Rattus norvegicus [4]) was “Not sampled as not visualised in autoradiograph” and the Radiolabel recovery (Rattus norvegicus [5]) was 0.21 ugequiv/g. It also gave a Radiolabel recovery (Spleen) of 0.28 ugequiv/g, a Cmax (Blood [6]) of 880 ngequiv/g and a Radiolabel recovery (Harderian gland [7]) of 1.09 ugequiv/g. For the same molecule, the Radiolabel recovery (Brain [8]) was “Not detected assumed BLQ”, the Radiolabel recovery (Heart [9]) was “Not detected assumed BLQ” and the Radiolabel recovery (Adrenal gland) was “Not sampled as not visualised in autoradiograph”. The Radiolabel recovery (Muscle tissue) was 0.43 ugequiv/g, the Radiolabel recovery (Brain [10]) was 0.06 ugequiv/g and the Radiolabel recovery (Rattus norvegicus [11]) was “Not detected assumed BLQ”. The Radiolabel recovery (Rattus norvegicus [12]) was 0.88 ugequiv/g, the Radiolabel recovery (Thymus [13]) was “Not detected assumed BLQ” and the Radiolabel recovery (Harderian gland [14]) was 1 ugequiv/g. For the same molecule, the Radiolabel recovery (Blood [15]) was “Not detected assumed BLQ”, the Radiolabel recovery (Thymus [16]) was 0.3 ugequiv/g and the Radiolabel recovery (Harderian gland [17]) was 0.22 ugequiv/g. The Radiolabel recovery (Rattus norvegicus [18]) was 0.95 ugequiv/g, the Radiolabel recovery (Brain [19]) was under 0.037 ugequiv/g and the Radiolabel recovery (Liver) was 2.67 µgequiv/g.
